In brackets after ≈: the same amount, converted by molar mass.
Experiments:
[Candida] auris [1] = Antifungal activity against Candida auris assessed as FICI in presence of itraconazole; assay type: functional, Candidozyma auris
Procedure, shortened: (§1)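 Checkerboard combination scored by fractional inhibitory concentration index. Acylhydrazone serially diluted 16 to 0.015 μg/mL (11 dilutions). Partner drug in seven dilutions: fluconazole 12 to 0.19 μg/mL, amphotericin B 5 to 0.078 μg/mL, caspofungin, itraconazole or voriconazole 8 to 0.007 μg/mL.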

Pichia kudriavzevii [2] = test: Antifungal activity against fluconazole-resistant Candida krusei assessed as FICI in presence of itraconazole; assay type: functional
Procedure, shortened: (§2)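 Checkerboard in 96-well plate. Test compound diluted 16 to 0.015 μg/mL (11 dilutions) against the partner drug in seven dilutions: fluconazole 12 to 0.19 μg/mL, caspofungin, itraconazole or voriconazole 8 to 0.007 μg/mL. Fractional inhibitory concentration index (FICI) calculated from the combinations.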

Aspergillus fumigatus [3] = test: Antifungal activity against Aspergillus fumigatus assessed as FICI in presence of voriconazole; assay type: functional; procedure, shortened: as §1
[4] = Selectivity index, ratio of LD50 for human A549 cells to MIC80 for Cryptococcus neoformans H99; assay type: toxicity; settings: read-out: Selectivity Index
Procedure, shortened: (§3)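 SI = LD₅₀/MIC₈₀. Cytotoxicity: A549 or HepG2 cells (DMEM, 10% FBS, passage 7, 10⁵ cells/well) adhered 14 h, then exposed to 0.03–128 μg/mL for 24 or 48 h at 37°C, 5% CO₂; MTT 4 h, formazan dissolved in DMSO, read at 570 nm. MIC₈₀ against C. neoformans from broth microdilution in HEPES-buffered YNB, pH 7.0.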

Cryptococcus neoformans [5] = test: Fungicidal activity against Cryptococcus neoformans H99 measured after 24 hrs by time-kill assay; assay type: functional, var grubii H99
Procedure, shortened: (§4)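 Overnight C. neoformans washed in PBS and resuspended in HEPES-buffered YNB, pH 7.4. 2 × 10⁴ cells exposed to a range of drug concentrations in 10 mL with 0.5% DMSO final, at 37°C, 5% CO₂, shaking at 200 rpm. Aliquots sampled over 96 h, diluted and plated on YPD; CFU counted after 48 h at 30°C.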

Candida parapsilosis [6] = test: Antifungal activity against Candida parapsilosis assessed as FICI in presence of voriconazole; assay type: functional; procedure, shortened: as §1
Cryptococcus neoformans [7] = test: Antifungal activity against Cryptococcus neoformans H99 assessed as FICI in presence of amphotericin B; assay type: functional, var grubii H99; procedure, shortened: as §1
Pichia kudriavzevii [8] = test: Antifungal activity against Candida krusei 6258 assessed as FICI in presence of fluconazole; assay type: functional; procedure, shortened: as §1
Aspergillus fumigatus [9] = test: Antifungal activity against Aspergillus fumigatus assessed as FICI in presence of itraconazole; assay type: functional; procedure, shortened: as §1
Pichia kudriavzevii [10] = test: Antifungal activity against Candida krusei 6258 assessed as FICI in presence of voriconazole; assay type: functional; procedure, shortened: as §1
[Candida] auris [11] = Antifungal activity against Candida auris assessed as FICI in presence of voriconazole; assay type: functional, Candidozyma auris; procedure, shortened: as §1
Pichia kudriavzevii [12] = test: Antifungal activity against multi-drug resistant Candida krusei measured after 24 to 72 hrs; assay type: functional
Procedure, shortened: (§5)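 MIC by modified CLSI broth microdilution. Candida strains grown in YNB without ammonium sulfate or amino acids with 1% asparagine, pH 7.0, 2% glucose. Inoculum per CLSI M27A3. Compound serially diluted 32 to 0.03 μg/mL. Incubation 37°C, 5% CO₂, 24–72 h, then OD450. MIC80 taken as the lowest concentration giving 80% growth inhibition versus untreated control.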

Candida parapsilosis [13] = test: Antifungal activity against Candida parapsilosis measured after 24 to 72 hrs; assay type: functional; settings: Lodderomyces parapsilosis
Procedure, shortened: (§6)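 Modified CLSI broth microdilution with inoculum per M27A3. Compounds were serially diluted 32 to 0.03 μg/mL. Media: C. neoformans in HEPES-buffered YNB without amino acids (pH 7.0, 2% glucose); Candida strains in YNB without ammonium sulfate or amino acids plus 1% asparagine (pH 7.0, 2% glucose); A. fumigatus in RPMI (pH 7.0, 2% glucose).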

Pichia kudriavzevii [14] = test: Antifungal activity against Candida krusei 6258 assessed as FICI in presence of itraconazole; assay type: functional; procedure, shortened: as §1
Pichia kudriavzevii [15] = test: Antifungal activity against Candida krusei 6258 assessed as FICI in presence of caspofungin; assay type: functional; procedure, shortened: as §1
Aspergillus fumigatus [16] = test: Antifungal activity against Aspergillus fumigatus assessed as FICI in presence of fluconazole; assay type: functional; procedure, shortened: as §1
Candida albicans [17] = test: Antifungal activity against Candida albicans assessed as FICI in presence of fluconazole; assay type: functional; procedure, shortened: as §1
Candida parapsilosis [18] = test: Antifungal activity against Candida parapsilosis assessed as FICI in presence of caspofungin; assay type: functional; procedure, shortened: as §1
Cryptococcus neoformans [19] = test: Antifungal activity against Cryptococcus neoformans H99 assessed as FICI in presence of voriconazole; assay type: functional, var grubii H99; procedure, shortened: as §1
Candida albicans [20] = test: Antifungal activity against Candida albicans assessed as FICI in presence of itraconazole; assay type: functional; procedure, shortened: as §1
[21] = Selectivity index, ratio of LD50 for human HepG2 cells to MIC80 for Cryptococcus neoformans H99; assay type: toxicity; settings: read-out: Selectivity Index; procedure, shortened: as §3
Cryptococcus neoformans [22] = test: Fungicidal activity against Cryptococcus neoformans H99 measured after 12 hrs by time-kill assay; assay type: functional, var grubii H99; procedure, shortened: as §4
Candida parapsilosis [23] = test: Antifungal activity against Candida parapsilosis assessed as FICI in presence of fluconazole; assay type: functional; procedure, shortened: as §1
Cryptococcus neoformans [24] = test: Antifungal activity against Cryptococcus neoformans H99 assessed as FICI in presence of itraconazole; assay type: functional, var grubii H99; procedure, shortened: as §1
Cryptococcus neoformans [25] = test: Antifungal activity against Cryptococcus neoformans H99 measured after 24 to 72 hrs; assay type: functional; settings: var grubii H99; procedure, shortened: as §6
Pichia kudriavzevii [26] = test: Antifungal activity against Candida krusei measured after 24 to 72 hrs; assay type: functional; procedure, shortened: as §5
[Candida] auris [27] = Antifungal activity against Candida auris measured after 24 to 72 hrs; assay type: functional; settings: Candidozyma auris; procedure, shortened: as §6
Candida albicans [28] = test: Antifungal activity against Candida albicans assessed as FICI in presence of voriconazole; assay type: functional; procedure, shortened: as §1
Aspergillus fumigatus [29] = test: Antifungal activity against Aspergillus fumigatus measured after 24 to 72 hrs; assay type: functional; procedure, shortened: as §6
A549 = test: Cytotoxicity against human A549 cells after 24 to 48 hrs by MTT assay; assay type: functional; settings: read-out: LD50 (the source's name)
Procedure, shortened: (§7)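 A549 and HepG2 kept in DMEM with 10% FBS and 1% pen-strep. At passage 7, seeded at 10⁵ cells/well and allowed to adhere 14 h. Compound added at 0.03–128 μg/mL, untreated wells as controls. Incubation 37°C, 5% CO₂ for 24 or 48 h. MTT (5 mg/mL in PBS) added for 4 h, formazan dissolved in DMSO, OD570.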

Cryptococcus neoformans [30] = test: Antifungal activity against Cryptococcus neoformans H99 assessed as FICI in presence of fluconazole; assay type: functional, var grubii H99; procedure, shortened: as §1
Candida albicans [31] = test: Antifungal activity against Candida albicans measured after 24 to 72 hrs; assay type: functional; procedure, shortened: as §6
Pichia kudriavzevii [32] = test: Antifungal activity against fluconazole-resistant Candida krusei assessed as FICI in presence of voriconazole; assay type: functional; procedure, shortened: as §2
[Candida] auris [33] = Antifungal activity against Candida auris assessed as FICI in presence of caspofungin; assay type: functional, Candidozyma auris; procedure, shortened: as §1
Candida parapsilosis [34] = test: Antifungal activity against Candida parapsilosis assessed as FICI in presence of itraconazole; assay type: functional; procedure, shortened: as §1
HepG2 = test: Cytotoxicity against human HepG2 cells after 24 to 48 hrs by MTT assay; assay type: functional; settings: read-out: LD50 (the source's name); procedure, shortened: as §7
Candida albicans [35] = test: Antifungal activity against Candida albicans assessed as FICI in presence of caspofungin; assay type: functional; procedure, shortened: as §1
Cryptococcus neoformans [36] = test: Fungicidal activity against Cryptococcus neoformans H99 measured up to 96 hrs by time-kill assay; assay type: functional, organism-based; settings: var grubii H99; procedure, shortened: as §4
[Candida] auris [37] = Antifungal activity against Candida auris assessed as FICI in presence of fluconazole; assay type: functional, Candidozyma auris; procedure, shortened: as §1
Cryptococcus neoformans [38] = test: Fungicidal activity against Cryptococcus neoformans H99 measured after 96 hrs by time-kill assay; assay type: functional, var grubii H99; procedure, shortened: as §4
Cryptococcus neoformans [39] = test: Fungicidal activity against Cryptococcus neoformans H99 measured after 6 hrs by time-kill assay; assay type: functional, var grubii H99; procedure, shortened: as §4

## O=C(N/N=C/c1ccc(Br)cc1O)c1cc(Br)cc(Br)c1O
[Candida] auris [1]
  fractional inhibitory concentration index (FICI): 0.18
Pichia kudriavzevii [2]
  fractional inhibitory concentration index (FICI): 0.023
Aspergillus fumigatus [3]
  fractional inhibitory concentration index (FICI): 0.188
[4]
  selectivity ratio: 533
Cryptococcus neoformans [5]
  MFC100: 0.12 µg/mL (≈ 0.243 µM)
Candida parapsilosis [6]
  fractional inhibitory concentration index (FICI): 0.135
Cryptococcus neoformans [7]
  fractional inhibitory concentration index (FICI): 0.261
Pichia kudriavzevii [8]
  fractional inhibitory concentration index (FICI): 0.501
Aspergillus fumigatus [9]
  fractional inhibitory concentration index (FICI): 1.016
Pichia kudriavzevii [10]
  fractional inhibitory concentration index (FICI): 0.129
[Candida] auris [11]
  fractional inhibitory concentration index (FICI): 0.252
Pichia kudriavzevii [12]
  MIC80: 0.25 µg/mL (≈ 0.507 µM)
Candida parapsilosis [13]
  MIC80: 2 µg/mL (≈ 4.06 µM)
Pichia kudriavzevii [14]
  fractional inhibitory concentration index (FICI): 0.183
Pichia kudriavzevii [15]
  fractional inhibitory concentration index (FICI): 2.002
Aspergillus fumigatus [16]
  fractional inhibitory concentration index (FICI): 2
Candida albicans [17]
  fractional inhibitory concentration index (FICI): 2
Candida parapsilosis [18]
  fractional inhibitory concentration index (FICI): 2
Cryptococcus neoformans [19]
  fractional inhibitory concentration index (FICI): 0.24
Candida albicans [20]
  fractional inhibitory concentration index (FICI): 0.188
[21]
  selectivity ratio: 533
Cryptococcus neoformans [22]
  MFC100: 0.12 µg/mL (≈ 0.243 µM)
Candida parapsilosis [23]
  fractional inhibitory concentration index (FICI): 1.015
Cryptococcus neoformans [24]
  fractional inhibitory concentration index (FICI): 0.247
Cryptococcus neoformans [25]
  MIC80: 0.06 µg/mL (≈ 0.122 µM)
Pichia kudriavzevii [26]
  MIC80: 0.25 µg/mL (≈ 0.507 µM)
[Candida] auris [27]
  MIC80: 0.5 µg/mL (≈ 1.01 µM)
Candida albicans [28]
  fractional inhibitory concentration index (FICI): 0.375
Aspergillus fumigatus [29]
  MIC80: 4 µg/mL (≈ 8.11 µM)
A549
  CC50: 32 µg/mL (≈ 64.9 µM)
Cryptococcus neoformans [30]
  fractional inhibitory concentration index (FICI): 0.24
Candida albicans [31]
  MIC80: 2 µg/mL (≈ 4.06 µM)
Pichia kudriavzevii [32]
  fractional inhibitory concentration index (FICI): 0.018
[Candida] auris [33]
  fractional inhibitory concentration index (FICI): 2
Candida parapsilosis [34]
  fractional inhibitory concentration index (FICI): 0.508
HepG2
  CC50: 32 µg/mL (≈ 64.9 µM)
Candida albicans [35]
  fractional inhibitory concentration index (FICI): 0.508
Cryptococcus neoformans [36]
  Activity: Dose-dependent effect
[Candida] auris [37]
  fractional inhibitory concentration index (FICI): 0.531

## O=C(N/N=C/c1cc(Br)cc(Br)c1O)c1cccc(OC(F)F)c1
[4]
  selectivity ratio: 133
[21]
  selectivity ratio: 133
Cryptococcus neoformans [25]
  MIC80: 0.12 µg/mL (≈ 0.259 µM)
Cryptococcus neoformans [38]
  MFC100: 0.25 µg/mL (≈ 0.539 µM)
A549
  CC50: 16 µg/mL (≈ 34.5 µM)
HepG2
  CC50: 16 µg/mL (≈ 34.5 µM)

## O=C(N/N=C/c1cc(Br)cc(Br)c1O)c1ccc(OC(F)F)cc1
[4]
  selectivity ratio: 133
Cryptococcus neoformans [39]
  MFC100: 1 µg/mL (≈ 2.15 µM)
[21]
  selectivity ratio: 133
Cryptococcus neoformans [25]
  MIC80: 0.12 µg/mL (≈ 0.259 µM)
A549
  CC50: 16 µg/mL (≈ 34.5 µM)
HepG2
  CC50: 16 µg/mL (≈ 34.5 µM)

## O=C(N/N=C/c1cccc(Br)c1O)c1cccc(F)c1
[4]
  selectivity ratio: 16
[21]
  selectivity ratio: 16
Cryptococcus neoformans [22]
  MFC100: 2 µg/mL (≈ 5.93 µM)
Cryptococcus neoformans [25]
  MIC80: 1 µg/mL (≈ 2.97 µM)
A549
  CC50: 16 µg/mL (≈ 47.5 µM)
HepG2
  CC50: 16 µg/mL (≈ 47.5 µM)

## O=C(N/N=C/c1cccc(Cl)c1O)c1cccc(C(F)(F)F)c1
[4]
  selectivity ratio: 32
[21]
  selectivity ratio: 32
Cryptococcus neoformans [25]
  MIC80: 1 µg/mL (≈ 2.92 µM)
Cryptococcus neoformans [38]
  MFC100: 2 µg/mL (≈ 5.84 µM)
A549
  CC50: 32 µg/mL (≈ 93.4 µM)
HepG2
  CC50: 32 µg/mL (≈ 93.4 µM)
